Activity calls are given as the source filed them. The calls are words filed in the database; no cut-off is given here.

The nature of data set [1]: Inhibition of wild type human plasma alpha-thrombin assessed as spectrozyme TH hydrolysis after 10 mins in absence of exosite 1 ligand HirP. The method in brief:
(§1)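 Buffer was 20 mM Tris-HCl pH 7.4, 100 mM NaCl, 2.5 mM CaCl2, 0.1% PEG 8000. After 10 min, Spectrozyme TH was added and A405 read. Apparent IC50 and efficacy came from a logistic fit with all parameters floating.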

The nature of data set [2]: Inhibition of wild type human plasma alpha-thrombin assessed as spectrozyme TH hydrolysis after 10 mins in presence of 10 uM exosite 2 ligand H8. It is filed as cell-free. The method in brief:
as §1

Data set [3] in a line: Partial competitive inhibition of wild type human plasma alpha-thrombin assessed as spectrozyme TH hydrolysis after 10 mins in presence of 48 uM exosite 2 ligand UFH. It is filed as cell-free. The method in brief: as §1
Data set [4] concerns the target T1, Prothrombin (Homo sapiens, UniProt P00734). As to the kind of experiment: Inhibition of recombinant wild type thrombin expressed in BHK cells assessed as spectrozyme TH hydrolysis at 0.25 to 12.5 mM after 10 mins. Format: cell-based.
A further data set has as its system A549. As to the kind of experiment: Cytotoxicity against human A549 cells assessed as cell viability up to 420 uM after 120 hrs by MTT assay. It is filed as cell-based. Particulars: a549, 120 h. In short, it runs like this:
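A549 cells in DMEM with 10% heat-inactivated FBS were kept at 37 °C, 5% CO2. Cells were seeded at 30,000 per well for 4 h, then exposed to medium or varying compound concentrations (aqueous stock) for 120 h at 37 °C. MTT was added for 10 h, followed by SDS/DMF lysis for 10 h. Three experiments were run, analysed by one-way ANOVA with Dunnett's test.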

Data set [5] is described as follows: Inhibition of wild type human plasma alpha-thrombin assessed as spectrozyme TH hydrolysis after 10 mins by spectrophotometric analysis in absence of exosite 2 ligand UFH. In short, it runs like this:
as §1

The subject of the next data set is BHK. Briefly: Inhibition of recombinant thrombin Arg93,97,101Ala mutant expressed in BHK cells assessed as spectrozyme TH hydrolysis at 0.25 to 12.5 mM after 10 mins. It is filed as cell-based.
Data set [6] can be described thus: Inhibition of wild type human plasma alpha-thrombin assessed as spectrozyme TH hydrolysis after 10 mins in presence of 6.5 uM exosite 2 ligand FibP. It is filed as cell-free. The method in brief: as §1
The nature of data set [7]: Inhibition of recombinant thrombin Lys169Ala mutant expressed in BHK cells assessed as spectrozyme TH hydrolysis after 10 mins. Format: cell-based. In short, it runs like this: (§2)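 Recombinant thrombins (wild type or Ala mutants) made as prothrombin-1 in BHK cells, purified by HPC4 immunoaffinity, activated, and active-site titrated. About 5 nM enzyme was incubated 10 min at 25 °C with inhibitor in 20 mM Tris-HCl pH 7.4, 100 mM NaCl, 2.5 mM CaCl2, 0.1% PEG 8000. Spectrozyme TH was then added, and the initial A405 rate was read. The dose-response of fractional residual activity was fitted to a logistic equation for IC50, Hill slope and efficacy.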

Data set [8] is described as follows: Inhibition of recombinant thrombin Arg93,97,101Ala mutant expressed in BHK cells assessed as spectrozyme TH hydrolysis after 10 mins. It is filed as cell-based. The method in brief:
as §2

In data set [9] the target is T1, Prothrombin. Briefly: Inhibition of recombinant wild type thrombin expressed in BHK cells assessed as spectrozyme TH hydrolysis after 10 mins. It is filed as cell-based. In short, it runs like this:
as §2

The next data set addresses Coagulation factor X (Homo sapiens, UniProt P00742). As to the kind of experiment: Inhibition of human plasma F10a assessed as spectrozyme TH hydrolysis after 10 mins. The method in brief: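 Chromogenic assay of human plasma factor Xa (4 nM final) at 25 °C in 20 mM Tris-HCl pH 7.4, 100 mM NaCl, 2.5 mM CaCl2, 0.1% PEG 8000. Inhibitor dilutions (from 0.25–12.5 mM stocks) incubated with enzyme 10 min, then 1 mM Spectrozyme TH stock added. Initial rate at 405 nm gave fractional residual activity. Fitting the logistic equation yielded apparent IC50, Hill slope and efficacy ΔY.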

Data set [10] is described as follows: Inhibition of recombinant thrombin Arg175Ala mutant expressed in BHK cells assessed as spectrozyme TH hydrolysis after 10 mins. It is filed as cell-based. In short, it runs like this: as §2
A short description of data set [11]: Inhibition of wild type human plasma alpha-thrombin assessed as spectrozyme TH hydrolysis after 10 mins in absence of exosite 2 ligand H8. The method in brief:
as §1

Data set [12] is described as follows: Inhibition of recombinant thrombin Lys235Ala mutant expressed in BHK cells assessed as spectrozyme TH hydrolysis after 10 mins. Format: cell-based. The method in brief: as §2
Data set [13] is described as follows: Inhibition of wild type human plasma alpha-thrombin assessed as spectrozyme TH hydrolysis after 10 mins in absence of exosite 2 ligand FibP. In short, it runs like this:
as §1

For data set [14], the species on record is Homo sapiens. As to the kind of experiment: Inhibition of wild type human plasma alpha-thrombin assessed as spectrozyme TH hydrolysis after 10 mins in presence of exosite 1 ligand HirP. Format: cell-free. The method in brief: as §1
The species named for data set [15] is Homo sapiens. As to the kind of experiment: Binding affinity to human antithrombin by spectrofluorometric analysis.

Coagulation factor X, sequence (P00742 41-179 limits assumed): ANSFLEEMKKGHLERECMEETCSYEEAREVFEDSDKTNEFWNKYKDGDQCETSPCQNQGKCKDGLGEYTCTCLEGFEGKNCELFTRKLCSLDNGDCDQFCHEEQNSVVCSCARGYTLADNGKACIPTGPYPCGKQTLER
Coagulation factor X, sequence (P00742 235-488 limits assumed): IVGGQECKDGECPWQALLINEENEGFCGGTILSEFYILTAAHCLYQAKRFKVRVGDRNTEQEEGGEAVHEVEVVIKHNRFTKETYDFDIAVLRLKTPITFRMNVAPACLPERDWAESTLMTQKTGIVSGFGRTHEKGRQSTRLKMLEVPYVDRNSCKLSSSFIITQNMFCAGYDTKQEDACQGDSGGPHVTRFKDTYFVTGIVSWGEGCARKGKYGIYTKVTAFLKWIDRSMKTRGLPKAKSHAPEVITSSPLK

With `CCOC(=O)c1c(C)oc2cc(OCC)c(OCc3oc4cc(OCC)c(OS(=O)(=O)O)cc4c3C(=O)OCC)cc12`, in data set [1], the IC50 was 4.5 µM.
The same measure, in the same setting: the figure for `COC(=O)c1c(C)oc2cc(OC)c(OCc3oc4cc(OC)c(OS(=O)(=O)O)cc4c3C(=O)OC)cc12` is 31.9 µM; for `CCOC(=O)c1c(C)oc2cc(OC(C)C)c(OCc3oc4cc(OC(C)C)c(OS(=O)(=O)O)cc4c3C(=O)OCC)cc12` it is 1.3 µM.
On to `COc1cc2oc(C)c(C(=O)O)c2cc1OCc1oc2cc(OC)c(OS(=O)(=O)O)cc2c1C(=O)O`, for which the IC50 in [1] is over 500 µM.
For `CCOC(=O)c1c(C)oc2cc(OC)c(OCc3oc4cc(OC)c(OS(=O)(=O)[O-])cc4c3C(=O)OCC)cc12.[Na+]`, the IC50 in data set [2] is 3.7 µM; in data set [3] it was 36.1 µM; in data set [5], 8.8 µM; in data set [6], 118 µM; in data set [7], 4.9 µM; in [8], 5 µM. Further, the half-maximal inhibitory concentration (IC50) on Prothrombin [9] is 5.5 µM; on Coagulation factor X, over 300 µM; in [10] it was 4.9 µM; in [11] it was 2700 nM; in [12], 4.9 µM; in [13] it was 7.9 µM. Further, the IC50 in data set [1] turned out to be 6.2 µM. Besides, the results for the inhibition on Prothrombin [4] and with BHK were 30% and 70%, respectively. Besides, the Activity result in the data set on A549 is on record as “Non-toxic”. In the data set listed under Homo sapiens [14], the inhibition result is “Active”.
In the data set filed under Homo sapiens [15], `CO[C@H]1O[C@H](COS(=O)(=O)O)[C@@H](O[C@@H]2O[C@@H](C(=O)O)[C@@H](O[C@H]3O[C@H](COS(=O)(=O)O)[C@@H](O[C@@H]4O[C@H](C(=O)O)[C@@H](O[C@H]5O[C@H](COS(=O)(=O)O)[C@@H](O)[C@H](O)[C@H]5NS(=O)(=O)O)[C@H](O)[C@H]4O)[C@H](OS(=O)(=O)O)[C@H]3NS(=O)(=O)O)[C@H](O)[C@H]2OS(=O)(=O)O)[C@H](O)[C@H]1NS(=O)(=O)O` registered an Activity of 50 nM.
In the case of `COCCOC(=O)c1c(C)oc2cc(OC)c(OCc3oc4cc(OC)c(OS(=O)(=O)O)cc4c3C(=O)OCCOC)cc12`, the IC50 in [1] came to 16.9 µM.

The IC50 is the concentration that inhibits the measured activity by half. What is called inhibition is how much of the control response was suppressed.

The values are drawn from ChEMBL document CHEMBL2169875, “Designing allosteric regulators of thrombin. Monosulfated benzofuran dimers selectively interact with Arg173 of exosite 2 to induce inhibition” (J Med Chem, 2012).
